Experimental data taken from PMC5621377 (Clinical cancer research : an official journal of the …, 2016).

Legend:
[1] = tested on: Rb+ advanced solid tumors or lymphomas; test: Clinical activity, radiographic response; assay type: in vivo, human
Outline: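 Oral test compound given daily on a 3-weeks-on/1-week-off schedule (50–1,200 mg/day) or a continuous 28-day schedule (600 mg/day). Response was assessed by CT or MRI per RECIST 1.0 for solid tumors or IWG criteria for lymphomas. Scans were done at the end of every second cycle for six cycles, then every third cycle, and at end of treatment. Patients receiving at least one dose were included; analyses were descriptive.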

[2] = tested on: patients with Rb+ advanced solid tumors or lymphomas; test: Phase I dose escalation: DLT and MTD/RDE determination; assay type: in vivo
[3] = tested on: neuroblastoma cell lines; settings: in vitro, dose-dependent; cited from earlier work
[4] = ref unpublished data; cited from earlier work

CN(C)C(=O)c1cc2cnc(Nc3ccc(N4CCNCC4)cn3)nc2n1C1CCCC1 [ribociclib]
patients with best response of stable disease ([1]; 132 patients): 43
stable disease as best overall response by RECIST, patients ([1]; 132 patients): 41
stable disease as best overall response per IWG, patients ([1]; 132 patients): two
partial response rate ([1]; 132 patients, RECIST): 2.3%
stable disease as best overall response, rate ([1]; RECIST plus IWG, 132 patients): 32.6%
time on therapy ([1]; one patient with teratoma, 400 mg/day 3-weeks-on/1-week-off): 100 weeks
time on therapy ([1]; patient with liposarcoma, 600 mg/day continuous, past cut-off date): 102 weeks
maximum tolerated dose (MTD) ([2]; 3-weeks-on/1-week-off schedule): 900 mg/day
recommended dose for expansion (RDE) ([2]; human, in vivo, 28 days): 600 mg/day
number of dose-limiting toxicities during Cycle 1 ([2]; in vivo): Nine
concentration with marked accumulation of cells in G0/G1 phase [3]: above 100 nmol/L
nonclinical toxicity finding, bone marrow [4]: hypocellularity
nonclinical toxicity finding, cardiac [4]: prolongation of the average QTc
nonclinical toxicity finding, lymphoid system [4]: lymphoid depletion
nonclinical toxicity finding, testes [4]: atrophy
